Arbovirus anti: antivirals against arbovirus infection, primary screen, cell-based, full library, 10K replicate subset | arbovirus infection cell-based antiviral screen | inhibition, % at 10 µM | actives 0.37% (n = 200,000) | AID 1251, 2008; in the data active means inhibition above about 30%
MT stabilizer: microtubule stabilizers in HeLa cells, primary screen, imaging, high-content imaging | HeLa tubulin immunostaining HCS, 24 h; share of cells brighter than vehicle mean+2SD | % tubulin-high responders, % at 10 µM | actives 0.83% (n = 200,000) | AID 2205, 2009;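 active means plate Z-score above 3 for both tubulin-high and condensed-nucleus cell shares, with cell loss under 80%, at 10 µM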;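 further: anti alpha tubulin signal scored within the nucleus-defined area of each cell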
ABCG2 block: ABCG2 efflux pump inhibitors, primary screen, multiplex with ABCB1, IgMXP3 cells, flow cytometry; inhibition, % at 6.6 µM; JC-1 efflux; actives 0.1% (n = 190,000); AID 1325, 2008;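 active means inhibition above 80%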;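 further: 0% = DMSO and 100% = nicardipine control wells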
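Test system: IgMXP3 (ABCG2) plus far-red-tagged CCRF-Adr (ABCB1) cells / Amount: 3 million cells/mL in well / Reagent: JC-1 transporter substrate / Timing: 10 min compound exposure, 25 °C / Signal: flow cytometry, 530 nm JC-1 signal / Read-out: percent efflux inhibition, scaled nicardipine 100% to DMSO 0% / Benchmarks: nicardipine as high control, DMSO as low control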
Autophagy mod: autophagy modulators in MEF cells, primary screen, imaging, high-content, MEF GFP-LC3. MEF GFP-LC3 puncta imaging; test concentration mostly 10 µM. calls only at 10 µM (by protocol). actives 0.98% (n = 190,000);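 active means percentage of spot-positive cells more than 3 SD above its plate mean, without a fluorescence outlier flag or 80% toxicity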;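 further: spot-positive cell cutoff set from DMSO-treated cells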
b-catenin transl: modulators of beta-catenin nuclear translocation, primary screen, imaging, HeLa cells, immunofluorescence, high-content. nuclear translocation activity, % at 5 µM. actives 0.3% (n = 190,000). AID 1665, 2009;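 active means nuclear translocation activity above 50% at 5 µM, with a well cell count of 50 or more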;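 further: per-cell ratio of nuclear to cytoplasmic median beta-catenin stain intensity; plate controls were DMSO negative control for no effect and GSK-3 inhibitor IX positive control for full effect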
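Test system: human HeLa cells, endogenous beta-catenin. Times: 24 h compound exposure, 37°C. Measured by: beta-catenin immunofluorescence imaging with DAPI.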
ABCB1 inh: ABCB1 efflux pump inhibitors, primary screen, cell-based, multiplex, flow cytometry, ABCG2 counter-screen; ATP-dependent translocase ABCB1 (Homo sapiens), P08183; CCRF-Adr cells, JC-1 efflux; inhibition, % at 6.6 µM; actives 0.067% (n = 190,000); in the data active means inhibition above about 40%;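 further: 0% = vehicle and 100% = reference inhibitor; higher value means more JC-1 retained so stronger ABCB1 efflux block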
The depositor's hits bear a star; i = inactive; ? = inconclusive; · = no result given; + = active, no number. A selection: hits, their analogues and other compounds. The true share with any hit is near 2.1%.

SMILES | Arbovirus anti | MT stabilizer | ABCG2 block | Autophagy mod | b-catenin transl | ABCB1 inh
Cc1ccc(C(=O)c2coc3cc([N+](=O)[O-])c(O)c([N+](=O)[O-])c23)cc1 | 37* | 2 | 9 | i | 0 | -1
CCN1C(=O)/C(=C\c2nc3ccccc3c(=O)n2CC)c2ccccc21 | -4 | 14 | 4 | + | -1 | 1
CC(=O)/C(N=Nc1ccc2c(c1)OCCO2)=C(\C)O | 6 | 3 | 5 | i | 0 | 1
COc1ccc(CNC(=O)c2noc3c2CCCCC3)cc1 | 8 | 2 | 9 | i | 0 | 1
Cn1c(SCC(=O)N2CCCc3ccccc32)nnc1-c1ccco1 | 10 | 2 | 2 | i | 6 | 1
O=C(/C=C/c1ccco1)N1CCc2ccccc21 | -4 | 2 | 0 | i | -3 | 0
CC(=O)N1CCc2cc(S(=O)(=O)NCCC(=O)N3CCN(Cc4ccccc4)CC3)ccc21 | 4 | 4 | 0 | + | -6 | 0
COC(=O)Cc1[nH]nc2c1C1(C(=O)N(Cc3ccccc3)c3ccccc31)C(C#N)=C(N)O2 (stereo not given) | -4 | 2 | 2 | i | -5 | 0
COc1ccc(/C=N/N2CCN(c3ccccc3OC)CC2)cc1OC | 0 | 3 | 6 | i | 0 | 0
CCc1nc(CN2CCCC(C(=O)c3ccc4c5c(cccc35)CC4)C2)c(C)[nH]1 (stereo not given) | -7 | 2 | -2 | + | 1 | -3
CC(=O)Nc1ccc2c(c1)nc(CCN1CCOCC1)n2C | 0 | 1 | 0 | i | -4 | 0
Cc1oc(-c2ccoc2)nc1CN(CC1CCC(=O)N1)C(C)C (stereo not given) | 1 | 3 | 1 | i | -3 | 1
Cc1nc2ccccc2c(=O)n1/N=C/c1cn[nH]c1-c1ccccc1 | · | · | · | · | 0 | ·
C=CCN=c1scc(-c2ccccc2)n1/N=C/c1ccccn1 | 32* | 4 | 5 | i | 3 | 1
Cc1cc(C)cc(NC(=S)N(Cc2ccc(Cl)cc2)Cc2ccc(C(=O)O)cc2)c1 | -5 | 2 | -2 | i | 0 | -1
CC(C)c1csc(CN2CCCC(CCC(=O)NCc3ccccc3F)C2)n1 (stereo not given) | -18 | 25* | 1 | i | 3 | 0
COc1ccc(Nc2cc(C(=O)NCc3cccnc3)c3ccccc3n2)c(OC)c1 | 3 | 2 | 10 | i | 0 | 3
Cc1cc(=O)[nH]c2c(C)c(N)ccc12 | 5 | 1 | 0 | i | -9 | 0
CCCCNC(=O)c1cc2c(-c3ccc(Cl)cc3)nn(C)c2s1 | 2 | 6 | 1 | i | · | 0
COc1cc(C(=O)NCCN2CCCC2)cc(OC)c1OC | -2 | 3 | 14 | + | -3 | 2
CCOc1ccc(N(C(=O)CNC(=O)c2cccs2)C(C(=O)NCC2CCCO2)c2ccc(OC)c(OC)c2)cc1 (stereo not given) | 1 | 3 | 3 | + | 0 | 1
CC(C)c1ccc(C(CC(=O)O)NC(=O)c2cccs2)cc1 (stereo not given) | 1 | 3 | -1 | i | -2 | 0
Cc1ccc(SCC(=O)N2CCCC2)cc1 | -6 | 2 | 1 | i | -4 | 0
Cc1ccc(OC(C)C(=O)N=Nc2c(O)[nH]c3ccc([N+](=O)[O-])cc23)cc1 (stereo not given) | -5 | 16* | -2 | i | -1 | 0
CN1C(=O)c2ccc(NC(=O)CCS(=O)(=O)c3ccccc3)cc2C1=O | -2 | 3 | 12 | i | -3 | 0
SMILES | Arbovirus anti | MT stabilizer | ABCG2 block | Autophagy mod | b-catenin transl | ABCB1 inh
COc1ccc(CN=C(C)c2c(C(F)(F)F)[nH]n(-c3nc4ccccc4s3)c2=O)cc1 | -7 | 1 | 1 | + | 4 | 0
COC(=O)Nc1nc2ccc(C(=O)c3ccc(F)cc3)cc2[nH]1 | -13 | · | 2 | · | 66* | ·
COC(=O)CSC(C)C(=O)Nc1nnc(C(C)C)s1 (stereo not given) | 4 | 2 | -1 | + | 0 | 0
Cc1c(Cc2ccccc2)sc(/N=C/c2c(O)ccc3ccccc23)c1C(N)=O | 21 | 3 | -12 | i | 0 | -2
COc1cc(C2C(C#N)=C(N)Oc3cc(O)ccc32)cc(OC)c1OC (stereo not given) | -13 | 21* | 1 | + | · | 0
COc1cc(C2Nc3cccc4cccc(c34)N2)cc(OC)c1O | 0 | 2 | 28 | + | ? | 0
O=C(CC1Oc2ccccc2NC1=O)NCCc1ccccc1 (stereo not given) | -4 | 4 | 2 | i | -6 | 1
COc1ccc2oc(=O)c(-c3nnc(NCc4ccco4)s3)cc2c1 | -23 | 46* | 0 | + | 6 | 0
Brc1ccc(NCc2cccc3ccccc23)nc1 | -2 | 2 | 12 | i | 0 | 1
CC1CCCC(NC(=O)COC(=O)c2ccccc2[N+](=O)[O-])C1C (stereo not given) | 3 | 4 | 3 | + | 1 | 1
CCOC(=O)C1(CC2CCCCO2)CCN(S(=O)(=O)c2cc(C)cs2)CC1 (stereo not given) | -5 | 1 | 1 | i | -1 | 1
Cc1c(-c2ccnc3cc(C(=O)O)nn23)cnn1C | 2 | 3 | 1 | + | 0 | 0
CCCN1C/C(=C/c2cccc([N+](=O)[O-])c2)C(=O)/C(=C/c2cccc([N+](=O)[O-])c2)C1 | 0 | 37 | 19 | + | 2 | 1
Cc1ccc(C(C)C)c(Oc2nnnn2-c2ccccc2)c1 | -2 | 32* | 37 | i | 2 | 4
CCC(=O)c1cc2c(C)cc(=O)oc2c(C)c1OC(C)=O | 2 | 7 | 14 | i | · | 1
O=C(Nc1nc2ccc(S(=O)(=O)N3CCCCC3)cc2s1)C1CCCO1 (stereo not given) | -4 | 6 | 1 | i | -1 | 0
CCCCN1C(=O)Cc2c1nc(N)c1c(N)nc(N(CCC)CCC)c(C#N)c21 | -2 | 3 | 43 | + | -6 | 1
Cc1cc(C)c2ccc3c(C)c(C)nc3c2[nH]1 | -12 | 7 | 4 | + | 5 | 1
CN(C)CCNC(=O)c1cc2ccccc2oc1=O | 11 | 4 | 0 | i | · | 0
